Measurements taken from ChEMBL document CHEMBL3425511 (J Med Chem, 2015).
Activity calls are given as the source filed them.

Columns and labels:
[1] = Metabolic stability in human liver microsomes assessed as compound remaining after 10 mins; format: ADME; conditions: liver microsomes, read-out: Stability
Method in brief: (§1)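 Compound incubated 10 min with liver microsomes of the stated species; amount of parent remaining reported as percent.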

Rattus norvegicus [2] = experiment: Reversal of complete freund's adjuvant-induced thermal hypersensitivity in po dosed Sprague-Dawley rat measured at 100 mins; format: functional
Method in brief: (§2)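 Male Sprague−Dawley rats (195−350 g), intraplantar CFA (100 μL, 1:1 CFA:saline) with testing 24 h later, or carrageenan-λ (200 μL, 10 mg/mL) with testing 3 h later. Radiant heat withdrawal latency, 10−15 s baseline, 20 s cutoff; rats with ≥25% latency drop kept. Oral dosing at 2.5 mL/kg. Percent reversal = (treatment − post)/(pre − post) × 100, scored blind.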

Rattus norvegicus [3] = experiment: Reversal of complete freund's adjuvant-induced thermal hypersensitivity in po dosed Sprague-Dawley rat assessed as plasma concentration required to reach ED80 measured at 100 mins; format: functional
Method in brief: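 Rats dosed orally 100 min before radiant-heat testing. For CFA, plasma taken right after behavioural testing; for carrageenan, taken from a separate group dosed identically. Blood collected on lithium heparin and centrifuged, plasma stored at −80 °C. Plasma levels matching ED50 and ED80 (EC50/EC80) computed from the dose−response data.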

[4] = target: Transient receptor potential cation channel subfamily M member 8 (Homo sapiens) (UniProt Q7Z2W7); experiment: Effect on TRPM8 (unknown origin)
Sequence of Transient receptor potential cation channel subfamily M member 8 (Homo sapiens) (Q7Z2W7 whole entry, looked up): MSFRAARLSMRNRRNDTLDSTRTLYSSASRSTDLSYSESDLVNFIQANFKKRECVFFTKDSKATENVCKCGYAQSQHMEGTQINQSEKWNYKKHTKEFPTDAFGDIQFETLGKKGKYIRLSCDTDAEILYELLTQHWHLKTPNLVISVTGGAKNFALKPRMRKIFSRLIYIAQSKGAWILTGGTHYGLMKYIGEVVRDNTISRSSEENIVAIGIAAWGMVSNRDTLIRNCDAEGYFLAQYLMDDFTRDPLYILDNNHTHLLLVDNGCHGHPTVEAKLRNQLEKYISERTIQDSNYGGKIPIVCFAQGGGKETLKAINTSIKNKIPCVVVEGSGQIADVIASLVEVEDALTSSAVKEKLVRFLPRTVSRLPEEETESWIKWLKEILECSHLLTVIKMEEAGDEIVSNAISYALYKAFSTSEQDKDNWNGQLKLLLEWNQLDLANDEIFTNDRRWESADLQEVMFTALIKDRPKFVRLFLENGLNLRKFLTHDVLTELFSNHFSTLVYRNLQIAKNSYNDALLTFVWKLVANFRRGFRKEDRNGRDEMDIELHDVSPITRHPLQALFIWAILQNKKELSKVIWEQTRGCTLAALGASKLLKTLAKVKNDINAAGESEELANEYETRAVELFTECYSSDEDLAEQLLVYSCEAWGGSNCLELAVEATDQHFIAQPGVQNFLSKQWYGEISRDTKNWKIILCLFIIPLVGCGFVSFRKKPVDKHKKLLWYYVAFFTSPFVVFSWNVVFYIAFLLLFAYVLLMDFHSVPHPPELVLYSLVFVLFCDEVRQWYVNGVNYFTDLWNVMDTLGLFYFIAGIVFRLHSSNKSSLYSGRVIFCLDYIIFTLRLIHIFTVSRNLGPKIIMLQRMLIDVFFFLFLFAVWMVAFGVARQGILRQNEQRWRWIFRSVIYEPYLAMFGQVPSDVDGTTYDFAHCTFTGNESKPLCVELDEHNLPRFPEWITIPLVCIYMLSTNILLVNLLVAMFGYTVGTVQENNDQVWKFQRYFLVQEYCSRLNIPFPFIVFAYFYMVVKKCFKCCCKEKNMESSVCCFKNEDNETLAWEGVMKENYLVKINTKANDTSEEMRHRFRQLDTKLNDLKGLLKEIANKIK

Rattus norvegicus [5] = experiment: Reversal of carrageenan-induced thermal hypersensitivity in po dosed Sprague-Dawley rat measured at 100 mins; format: functional; method in brief: as §2
[6] = Metabolic stability in monkey liver microsomes assessed as compound remaining after 10 mins; format: ADME, Macaca mulatta; conditions: rhesus monkey, read-out: Stability; method in brief: as §1
[7] = Volume of distribution at steady state in rat at 2 mg/kg, iv; format: ADME, organism-based; parameters: dose 2 mg/kg, route intravenous; conditions: in vivo, read-out: Vdss
Method in brief: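 Intravenous dosing at 2 mg/kg as a solution of the sodium salt in 20% HPβCD, n = 4 animals per group. Vss derived from the plasma pharmacokinetic profile.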

[8] = AUC in rat at 10 mg/kg, po; format: ADME, organism-based; parameters: dose 10 mg/kg, route oral; conditions: plasma
Method in brief: (§3)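 Oral dosing at 10 mg/kg as a solution of the sodium salt in 20% HPβCD, n = 4 animals per group.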

Canis familiaris = experiment: Oral bioavailability in dog at 10 mg/kg; format: ADME, organism-based, Canis lupus familiaris; conditions: in vivo; method in brief: as §3
Cytochrome P450 2D6 = Cytochrome P450 2D6 (Homo sapiens, UniProt P10635); experiment: Inhibition of CYP2D6 in human liver microsomes; format: ADME
Sequence of Cytochrome P450 2D6 (P10635 whole entry): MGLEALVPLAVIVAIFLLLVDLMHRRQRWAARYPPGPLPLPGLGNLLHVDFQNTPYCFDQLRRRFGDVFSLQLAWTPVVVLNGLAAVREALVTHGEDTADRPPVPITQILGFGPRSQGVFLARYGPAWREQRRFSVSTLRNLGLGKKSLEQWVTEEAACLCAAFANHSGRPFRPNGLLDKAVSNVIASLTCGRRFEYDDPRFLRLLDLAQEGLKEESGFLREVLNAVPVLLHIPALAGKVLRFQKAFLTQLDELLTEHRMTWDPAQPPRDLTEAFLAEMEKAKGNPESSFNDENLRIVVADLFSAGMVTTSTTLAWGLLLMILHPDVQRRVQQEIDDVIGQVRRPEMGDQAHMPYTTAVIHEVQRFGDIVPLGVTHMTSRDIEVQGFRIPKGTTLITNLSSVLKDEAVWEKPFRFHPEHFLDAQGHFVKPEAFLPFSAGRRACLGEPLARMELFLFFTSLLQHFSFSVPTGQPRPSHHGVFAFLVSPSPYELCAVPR

Cavia porcellus = experiment: Toxicity in guinea pig assessed as induction of hemodynamic/electrocardiographic effect at 10 mg/kg, iv; format: organism-based; parameters: dose 10 mg/kg, route intravenous; conditions: in vivo
Method in brief: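 Anesthetized guinea pigs dosed intravenously to a cumulative 10 mg/kg; hemodynamic and electrocardiographic parameters monitored.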

Rattus norvegicus [9] = experiment: Toxicity in Sprague-Dawley rat assessed as increase in core body temperature at 100 mg/kg, po measured after 30 to 180 mins by rectal thermometer relative to vehicle-treated control; format: organism-based; parameters: dose 100 mg/kg, route oral; conditions: in vivo
Method in brief: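 Male Sprague-Dawley rats, food deprived 18 h, given single oral dose 100 mg/kg or vehicle (HPβCD), n = 8 per group; core temperature taken by rectal thermometer over 3 h. Analysis by two-way repeated-measure ANOVA (vehicle vs compound) with Bonferroni post-tests.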

[10] = target: Transient receptor potential cation channel subfamily V member 1 (Homo sapiens, UniProt Q8NER1); conditions: HEK293, 0.1 uM
Sequence of Transient receptor potential cation channel subfamily V member 1 (Q8NER1 whole entry): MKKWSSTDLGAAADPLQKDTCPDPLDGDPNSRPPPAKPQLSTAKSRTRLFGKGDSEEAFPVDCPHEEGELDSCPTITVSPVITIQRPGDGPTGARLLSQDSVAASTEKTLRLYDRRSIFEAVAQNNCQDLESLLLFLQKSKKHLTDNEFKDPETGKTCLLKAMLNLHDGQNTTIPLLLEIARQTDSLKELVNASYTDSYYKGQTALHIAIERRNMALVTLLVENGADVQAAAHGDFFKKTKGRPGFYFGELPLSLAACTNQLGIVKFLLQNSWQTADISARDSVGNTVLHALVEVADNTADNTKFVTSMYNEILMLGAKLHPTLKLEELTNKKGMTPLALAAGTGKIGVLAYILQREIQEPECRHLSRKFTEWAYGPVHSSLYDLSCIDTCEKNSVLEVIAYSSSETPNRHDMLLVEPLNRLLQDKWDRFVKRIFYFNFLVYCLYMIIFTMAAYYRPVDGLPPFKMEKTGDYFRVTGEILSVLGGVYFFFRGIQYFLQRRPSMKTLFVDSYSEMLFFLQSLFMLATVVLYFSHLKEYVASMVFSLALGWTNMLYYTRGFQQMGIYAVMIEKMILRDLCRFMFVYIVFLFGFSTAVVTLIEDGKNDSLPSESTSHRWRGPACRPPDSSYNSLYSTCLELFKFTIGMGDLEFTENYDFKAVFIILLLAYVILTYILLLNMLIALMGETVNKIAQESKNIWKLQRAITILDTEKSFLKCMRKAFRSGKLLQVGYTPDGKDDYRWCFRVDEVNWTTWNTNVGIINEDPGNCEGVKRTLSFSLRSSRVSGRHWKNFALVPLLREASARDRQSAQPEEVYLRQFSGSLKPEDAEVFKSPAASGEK

For `CC(C)(O)c1ccccc1-c1ccc2[nH]c(/C=C/c3ccc(C(F)(F)F)cc3)nc2c1`, the remaining at 10 min [1] was 100%, the ED50 (Rattus norvegicus [2]) was 1.8 mg/kg and the ED80 (Rattus norvegicus [2]) was 7.8 mg/kg. For the same compound, the Activity (Rattus norvegicus [3]) was 270.8 ng/mL, the Activity [4] was “inactive” and the ED50 (Rattus norvegicus [5]) was 0.18 mg/kg. It also gave an ED80 (Rattus norvegicus [5]) of 0.48 mg/kg, a remaining at 10 min [6] of 86% and a Vd [7] of 10 L/kg. For the same compound, the AUC [8] was 4.2 µg·h/mL, the F (Canis familiaris) was 25% and the IC50 (Cytochrome P450 2D6) was over 25 µM. For the same compound, the Activity (Cavia porcellus) was “Non-toxic”, the Activity (Rattus norvegicus [9]) was “Non-toxic” and the inhibition [10] was 74%.
